Key:
[1] = biological target: T1, Angiotensin-converting enzyme (Rattus norvegicus) (UniProt P47820); assay: Compound was tested for plasma inhibition of Angiotensin I converting enzyme activity in the conscious rat. Expressed as Inhibition of AI pressor response at 4 hr at a dose of 11.7 mg/kg po; format: organism-based; set-up: dose 11.7 mg/kg
T1 sequence (whole entry): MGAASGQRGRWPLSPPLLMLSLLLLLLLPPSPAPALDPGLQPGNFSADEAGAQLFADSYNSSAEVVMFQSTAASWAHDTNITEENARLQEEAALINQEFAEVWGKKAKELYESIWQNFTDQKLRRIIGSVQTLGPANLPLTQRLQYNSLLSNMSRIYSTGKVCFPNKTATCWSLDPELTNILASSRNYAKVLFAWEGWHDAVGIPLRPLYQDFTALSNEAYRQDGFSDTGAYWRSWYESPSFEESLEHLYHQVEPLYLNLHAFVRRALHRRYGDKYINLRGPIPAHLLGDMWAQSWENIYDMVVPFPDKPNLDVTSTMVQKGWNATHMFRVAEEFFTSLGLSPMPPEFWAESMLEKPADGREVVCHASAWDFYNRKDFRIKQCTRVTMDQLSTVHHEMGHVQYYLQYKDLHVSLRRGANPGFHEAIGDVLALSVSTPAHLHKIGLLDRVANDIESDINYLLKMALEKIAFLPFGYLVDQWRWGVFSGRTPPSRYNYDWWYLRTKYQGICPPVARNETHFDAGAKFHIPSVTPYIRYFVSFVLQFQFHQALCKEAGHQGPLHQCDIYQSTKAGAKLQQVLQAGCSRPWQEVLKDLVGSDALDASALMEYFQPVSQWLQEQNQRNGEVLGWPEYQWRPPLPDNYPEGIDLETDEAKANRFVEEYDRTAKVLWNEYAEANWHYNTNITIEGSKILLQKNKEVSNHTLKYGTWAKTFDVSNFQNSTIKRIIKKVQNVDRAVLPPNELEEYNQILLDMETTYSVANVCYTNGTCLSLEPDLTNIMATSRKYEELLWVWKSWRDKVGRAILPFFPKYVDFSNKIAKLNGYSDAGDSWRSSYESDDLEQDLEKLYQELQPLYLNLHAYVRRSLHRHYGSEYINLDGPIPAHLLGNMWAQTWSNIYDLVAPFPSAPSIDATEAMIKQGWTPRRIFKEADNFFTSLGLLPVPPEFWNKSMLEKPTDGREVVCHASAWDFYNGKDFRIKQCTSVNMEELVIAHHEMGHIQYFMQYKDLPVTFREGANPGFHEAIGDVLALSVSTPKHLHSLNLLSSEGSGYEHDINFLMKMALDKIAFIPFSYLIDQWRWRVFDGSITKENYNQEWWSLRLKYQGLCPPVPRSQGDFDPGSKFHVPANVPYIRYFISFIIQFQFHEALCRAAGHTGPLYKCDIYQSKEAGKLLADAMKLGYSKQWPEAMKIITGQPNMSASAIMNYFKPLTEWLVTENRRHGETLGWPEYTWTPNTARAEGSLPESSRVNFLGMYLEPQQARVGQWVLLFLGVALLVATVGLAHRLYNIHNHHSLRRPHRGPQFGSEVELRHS
Procedure, shortened: (§1)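 Male conscious normotensive Sprague-Dawley rats (275-390 g), given femoral arterial and venous catheters under methohexital sodium (75 mg/kg ip) anesthesia. Next day, pressor responses to three angiotensin-I challenges (300 ng/kg iv) recorded by direct arterial pressure. Compound then dosed orally, and AI challenge repeated at set times. Each post-dose response compared with the mean of the three baseline responses, giving % inhibition.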

Rattus norvegicus [2] = assay: Plasma ANF Concentration in the Conscious Rat at a dose of 11.7(po)mg/kg at 0.5 h; format: functional
Procedure, shortened: (§2)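 Male Sprague-Dawley rats (275-390 g) received femoral artery and vein catheters under ketamine (150 mg/kg)/acepromazine and recovered for 24 h, tethered, before study conscious. ratANF(99-126) was infused at 450 ng/kg/min iv for 5 h. Baseline blood was drawn at 60 min into the infusion, then compound was given po.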

Rattus norvegicus [3] = assay: Plasma ANF Concentration in the Conscious Rat at a dose of 11.7(po)mg/kg at 2 h; format: functional; procedure, shortened: as §2
[4] = biological target: T1, Angiotensin-converting enzyme (Rattus norvegicus); assay: Compound was tested for plasma inhibition of Angiotensin I converting enzyme activity in the conscious rat. Expressed as Inhibition of AI pressor response at 6 hr at a dose of 11.7 mg/kg po; format: organism-based; set-up: dose 11.7 mg/kg
Procedure, shortened: (§3)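 Male conscious normotensive Sprague-Dawley rats (275-390 g), prepared under methohexital sodium (75 mg/kg ip) with femoral arterial and venous catheters. The next day, pressor responses to three angiotensin-I challenges (300 ng/kg iv) were recorded. Compound was then given orally and angiotensin-I challenges were repeated at set times. Percent inhibition is relative to the mean of the three baseline responses.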

Rattus norvegicus [5] = assay: Plasma ANF Concentration in the Conscious Rat at a dose of 11.7(po)mg/kg at 4 h; format: functional; procedure, shortened: as §2
[6] = biological target: T1, Angiotensin-converting enzyme (Rattus norvegicus); assay: Compound was tested for plasma inhibition of Angiotensin I converting enzyme activity in the conscious rat. Expressed as Inhibition of AI pressor response at 1 hr at a dose of 11.7 mg/kg po; format: organism-based; set-up: dose 11.7 mg/kg; procedure, shortened: as §1
[7] = biological target: T1, Angiotensin-converting enzyme (Rattus norvegicus); assay: Compound was tested for plasma inhibition of Angiotensin I converting enzyme activity in the conscious rat. Expressed as Inhibition of AI pressor response at 2 hr at a dose of 11.7 mg/kg po; format: organism-based; set-up: dose 11.7 mg/kg; procedure, shortened: as §1
Rattus norvegicus [8] = assay: Plasma ANF Concentration in the Conscious Rat at a dose of 11.7(po)mg/kg at 1 h; format: functional; procedure, shortened: as §2
[9] = biological target: T1, Angiotensin-converting enzyme (Rattus norvegicus); assay: Compound was tested for plasma inhibition of Angiotensin I converting enzyme activity in the conscious rat. Expressed as Inhibition of AI pressor response at 4 hr at a dose of 13.7 mg/kg po; format: organism-based; set-up: dose 13.7 mg/kg; procedure, shortened: as §3
[10] = biological target: T1, Angiotensin-converting enzyme (Rattus norvegicus); assay: Compound was tested for plasma inhibition of Angiotensin I converting enzyme activity in the conscious rat. Expressed as Inhibition of AI pressor response at 2 hr at a dose of 13.7 mg/kg po; format: organism-based; set-up: dose 13.7 mg/kg; procedure, shortened: as §1
[11] = biological target: T1, Angiotensin-converting enzyme (Rattus norvegicus); assay: Compound was tested for plasma inhibition of Angiotensin I converting enzyme activity in the conscious rat. Expressed as Inhibition of AI pressor response at 6 hr at a dose of 13.7 mg/kg po; format: organism-based; set-up: dose 13.7 mg/kg; procedure, shortened: as §3
[12] = biological target: T1, Angiotensin-converting enzyme (Rattus norvegicus); assay: Compound was tested for plasma inhibition of Angiotensin I converting enzyme activity in the conscious rat. Expressed as Inhibition of AI pressor response at 1 hr at a dose of 13.7 mg/kg po; format: organism-based; set-up: dose 13.7 mg/kg; procedure, shortened: as §1
[13] = biological target: T1, Angiotensin-converting enzyme (Rattus norvegicus); assay: Compound was tested for plasma inhibition of Angiotensin I converting enzyme activity in the conscious rat. Expressed as Inhibition of AI pressor response at 1 hr at a dose of 14.5 mg/kg po; format: organism-based; set-up: dose 14.5 mg/kg; procedure, shortened: as §1
[14] = biological target: T1, Angiotensin-converting enzyme (Rattus norvegicus); assay: Compound was tested for plasma inhibition of Angiotensin I converting enzyme activity in the conscious rat. Expressed as Inhibition of AI pressor response at 4 hr at a dose of 14.5 mg/kg po; format: organism-based; set-up: dose 14.5 mg/kg; procedure, shortened: as §3
[15] = biological target: T1, Angiotensin-converting enzyme (Rattus norvegicus); assay: Compound was tested for plasma inhibition of Angiotensin I converting enzyme activity in the conscious rat. Expressed as Inhibition of AI pressor response at 6 hr at a dose of 14.5 mg/kg po; format: organism-based; set-up: dose 14.5 mg/kg; procedure, shortened: as §3
[16] = biological target: T1, Angiotensin-converting enzyme (Rattus norvegicus); assay: Compound was tested for plasma inhibition of Angiotensin I converting enzyme activity in the conscious rat. Expressed as Inhibition of AI pressor response at 2 hr at a dose of 14.5 mg/kg po; format: organism-based; set-up: dose 14.5 mg/kg; procedure, shortened: as §1
[17] = biological target: T1, Angiotensin-converting enzyme (Rattus norvegicus); assay: Compound was tested for plasma inhibition of Angiotensin I converting enzyme activity in the conscious rat. Expressed as Inhibition of AI pressor response at 4 hr at a dose of 12.1 mg/kg po; format: organism-based; set-up: dose 12.1 mg/kg; procedure, shortened: as §1
[18] = biological target: T1, Angiotensin-converting enzyme (Rattus norvegicus); assay: Compound was tested for plasma inhibition of Angiotensin I converting enzyme activity in the conscious rat. Expressed as Inhibition of AI pressor response at 1 hr at a dose of 12.1 mg/kg po; format: organism-based; set-up: dose 12.1 mg/kg; procedure, shortened: as §1
[19] = biological target: T1, Angiotensin-converting enzyme (Rattus norvegicus); assay: Compound was tested for plasma inhibition of Angiotensin I converting enzyme activity in the conscious rat. Expressed as Inhibition of AI pressor response at 2 hr at a dose of 12.1 mg/kg po; format: organism-based; set-up: dose 12.1 mg/kg; procedure, shortened: as §1
[20] = biological target: T1, Angiotensin-converting enzyme (Rattus norvegicus); assay: Compound was tested for plasma inhibition of Angiotensin I converting enzyme activity in the conscious rat. Expressed as Inhibition of AI pressor response at 6 hr at a dose of 12.1 mg/kg po; format: organism-based; set-up: dose 12.1 mg/kg; procedure, shortened: as §3

`CCOC(=O)[C@H](Cc1ccc(OC)cc1)NC(=O)C1(NC(=O)[C@H](SC(C)=O)C(C)C)CCCC1` was tested, and the inhibition [1] was 79%, the Control (Rattus norvegicus [2]) was 275% and the Control (Rattus norvegicus [3]) was 250%. It also gave an inhibition [4] of 77%, a Control (Rattus norvegicus [5]) of 251% and an inhibition [6] of 73%. It also gave an inhibition [7] of 81% and a Control (Rattus norvegicus [8]) of 346%.
`CCCCOC(=O)[C@H](Cc1ccc(O)cc1)NC(=O)C1(NC(=O)[C@H](SC(=O)C2CCCC2)C(C)C)CCCC1` showed an inhibition [9] of 38%, an inhibition [10] of 49% and an inhibition [11] of 27%. For the same compound, the inhibition [12] was 57%.
For `COC(=O)[C@H](Cc1ccc(OC)cc1)NC(=O)C1(NC(=O)[C@H](SC(C)=O)C(C)C)CCCC1`, the inhibition [1] was 87%, the Control (Rattus norvegicus [2]) was 279% and the Control (Rattus norvegicus [3]) was 263%. For the same compound, the inhibition [4] was 78%, the Control (Rattus norvegicus [5]) was 342% and the inhibition [6] was 97%. The inhibition [7] was 90% and the Control (Rattus norvegicus [8]) was 337%.
`CCCCOC(=O)[C@H](Cc1ccc(O)cc1)NC(=O)C1(NC(=O)[C@H](SC(=O)CN2CCOCC2)C(C)C)CCCC1` gave an inhibition [13] of 57%, an inhibition [14] of 34% and an inhibition [15] of 12%. The inhibition [16] was 53%.
`CC(=O)S[C@@H](C(=O)NC1(C(=O)N[C@@H](Cc2ccc(O)cc2)C(=O)OC(C)C)CCCC1)C(C)C` showed an inhibition [17] of 81%, an inhibition [18] of 67% and an inhibition [19] of 85%. The inhibition [20] was 78%.
`CCOC(=O)CC(=O)Oc1ccc(C[C@H](NC(=O)C2(NC(=O)[C@H](SC(C)=O)C(C)C)CCCC2)C(=O)OCC)cc1` gave an inhibition [13] of 88%, an inhibition [14] of 82% and an inhibition [15] of 73%. It also gave an inhibition [16] of 78%.

Reference: ChEMBL document CHEMBL1129264, “Mercaptoacyl dipeptides as orally active dual inhibitors of angiotensin-converting enzyme and neutral endopeptidase” (1996)
